Source: ChEMBL document CHEMBL1138436, “Biological activity and chemistry of taxoids from the Japanese yew, Taxus cuspidata” (J Nat Prod, 2004)
In brackets after ≈: the same amount, converted by molar mass.

Experiments:
[1] = Reversal of multidrug resistance in human 2780AD cells assessed as increase in vincristine accumulation at 10 ug/ml relative to verapamil; type: functional, A2780 ADR
KB = assay: Cytotoxicity against human KB cells; type: functional, cell-based
[2] = Reversal of multidrug resistance in human 2780AD cells assessed as increase in vincristine accumulation at 1 ug/ml relative to verapamil; type: functional, A2780 ADR
P388 [3] = assay: Antitumor activity against vincristine-resistant mouse P388 cells implanted in CDF1 mouse at 0.2 mg/kg assessed as median survival time relative to control; type: functional
How it was run: (§1)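 CDF1 mice were implanted i.p. with P388/VCR (vincristine-resistant) leukemia cells on day 0. Vincristine was given i.p. daily for 5 days, alone or together with a taxoid at 200 mg/kg. There were 5 mice per group. T/C (%) is the median survival time of treated mice divided by that of untreated control mice.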

P388 [4] = assay: Antitumor activity against vincristine-resistant mouse P388 cells implanted in CDF1 mouse at 0.1 mg/kg assessed as median survival time relative to control; type: functional; how it was run: as §1

C=C1[C@@H](OC(=O)/C=C/c2ccccc2)CC[C@@]2(C)[C@@H](O)[C@H](OC(C)=O)C3=C(C)C(=O)C[C@@H]([C@@H](OC(C)=O)[C@H]12)C3(C)C
Activity [1]: 185%
IC50 (KB): 0.08 µg/mL (≈ 0.142 µM)

C=C1[C@@H](OC(=O)/C=C/c2ccccc2)CC[C@@]2(C)[C@@H](OC(C)=O)[C@H](OC(C)=O)C3=C(C)C(=O)C[C@@H]([C@@H](O)[C@H]12)C3(C)C
Activity [1]: 191%

C=C1[C@@H](OC(=O)/C=C/c2ccccc2)CC[C@@]2(C)[C@@H](OC(C)=O)[C@H](OC(C)=O)[C@@]34O[C@]3(C)C(=O)C[C@@H]([C@@H](OC(C)=O)[C@H]12)C4(C)C
Activity [2]: 142%

C=C1[C@@H](OC(=O)/C=C/c2ccccc2)CC[C@@]2(C)[C@@H](OC(C)=O)[C@H](OC(C)=O)[C@@]34[C@H](C)C(=O)C[C@@](O)([C@@H](OC(C)=O)[C@@]132)C4(C)C
Activity [2]: 204%

C=C1[C@@H](OC(=O)/C=C/c2ccccc2)C[C@H](OC(C)=O)[C@@]2(COC(C)=O)[C@@H](OC(C)=O)[C@H](O)[C@]3(O)[C@@]4(C)CO[C@]3(C)C(=O)C[C@H]4[C@@H](OC(C)=O)[C@H]12 [TAXUSPINE T]
IC50 (KB): 0.08 µg/mL (≈ 0.112 µM)

CC(=O)O[C@H]1C[C@H]2[C@@H](OC(C)=O)/C=C3\C[C@](C)(C(=O)[C@H](O)C(=C1C)C2(C)C)[C@@H](OC(C)=O)C[C@@H]3O [TAXUSPINE W]
IC50 (KB): 0.08 µg/mL (≈ 0.162 µM)

CC[C@]1(O)C[C@H]2CN(CCc3c([nH]c4ccccc34)[C@@](C(=O)OC)(c3cc4c(cc3OC)N(C=O)[C@H]3[C@@](O)(C(=O)OC)[C@H](OC(C)=O)[C@]5(CC)C=CCN6CC[C@]43[C@@H]65)C2)C1 [VINCRISTINE]
T/C (P388 [3]): 110%
T/C (P388 [4]): 92%
